Laboratory results: ChEMBL document CHEMBL2176990, “Synthesis and biological evaluation of 5-benzylidenepyrimidine-2,4,6(1H,3H,5H)-trione derivatives for the treatment of obesity-related nonalcoholic fatty liver disease” (J Med Chem, 2012)
Active and inactive are the calls of the source. The calls are words filed in the database; no cut-off is given here.

Columns and labels:
HepG2 [1] = assay: Reduction of glucose consumption in insulin-resistant human HepG2 cells at 10 uM after 24 hrs by glucose oxidase method; format: functional, cell-based
Procedure, shortened: (§1)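 HepG2 cells in DMEM (22.2 mM glucose) with 10% FBS, exposed to 0.1 μM insulin from plating for 2 days. At confluence, given fresh 22.2 mM glucose DMEM with test agents for 24 h. Medium glucose measured by glucose oxidase. Consumption = blank minus remaining glucose, normalized to MTT. Three independent experiments.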

HepG2 [2] = assay: Reduction of glucose consumption in insulin-resistant human HepG2 cells at 10 uM after 24 hrs by glucose oxidase method in presence of 0.1 uM of insulin; format: functional, cell-based; procedure, shortened: as §1
HepG2 [3] = assay: Reduction of glucose consumption in insulin-resistant human HepG2 cells at 10 uM after 24 hrs by glucose oxidase method in presence of 22.2 mM of glucose; format: functional, cell-based; procedure, shortened: as §1
3T3-L1 [4] = assay: Down-regulation of […] expression in mouse 3T3L1 cells at 10 uM after 24 hrs by ELISA; format: functional
Procedure, shortened: (§2)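 3T3-L1 preadipocytes grown to 2 days post-confluence. Differentiated with 0.5 mM IBMX, 0.25 μM dexamethasone and 1 μg/mL insulin for 2 days, then insulin alone for 2 days, then 10% FBS DMEM. On day 12, treated 24 h; secreted adiponectin and leptin measured by ELISA. Three independent experiments.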

3T3-L1 [5] = assay: Up-regulation of adiponectin expression in mouse 3T3L1 cells at 10 uM after 24 hrs by ELISA; format: functional; procedure, shortened: as §2
Rattus norvegicus [6] = assay: Antiobesity activity in Wistar rat high fat diet-induced NAFLD model assessed as reduction of serum triglycerides level at 150 mg/kg, po qd for 4 weeks; format: functional
Procedure, shortened: (§3)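 Male Wistar rats (160−180 g) fed high-fat diet (50.55% calories from fat), n = 10 per group. Dosed orally at 150 mg/kg/day for 4 weeks. Body, liver and fat weights and food intake recorded. Serum lipids, AST, ALT and glucose measured on a biochemistry analyzer. Fasting insulin measured by kit; adiponectin and leptin by ELISA. Mean ± SD; percent change vs HFD group.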

Mus musculus [7] = assay: Antiobesity activity in C57BL/6J mouse high fat diet-induced NAFLD model assessed as reduction of postprandial glucose level at 150 mg/kg, po qd for 6 weeks by intravenous glucose tolerance test; format: functional, organism-based; design: dose 150 mg/kg
Procedure, shortened: (§4)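 DIO C57BL/6J mice (HFD 60.0% fat) dosed orally for 6 weeks, n = 5, fasted overnight. Glucose load given either orally at 3.0 g/kg (OGTT) or intravenously at 0.5 g/kg (IGTT). Tail-vein blood sampled at 0, 15, 30, 60, 90, 120 and 180 min.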

Mus musculus [8] = assay: Antiobesity activity in C57BL/6J mouse high fat diet-induced NAFLD model assessed as reduction of fasting blood glucose level at 150 mg/kg, po qd for 7 weeks; format: functional; design: scale not given: the % may be the effect or the level left
Procedure, shortened: (§5)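 Male C57BL/6J mice, 3 weeks old, fed high-fat diet (60.0% calories from fat) ad libitum for 8 weeks, then randomized into groups of 10. Body weight and food intake recorded daily. Serum markers measured after sacrifice; fasting glucose included. Percent change = (V_HFD − V_treatment)/V_HFD × 100.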

Mus musculus [9] = assay: Antiobesity activity in C57BL/6J mouse high fat diet-induced NAFLD model assessed as reduction of serum LDL-cholesterol level at 150 mg/kg, po qd for 7 weeks; format: functional; design: scale not given: the % may be the effect or the level left; procedure, shortened: as §5
Rattus norvegicus [10] = assay: Antiobesity activity in Wistar rat high fat diet-induced NAFLD model assessed as reduction of fasting blood glucose level at 150 mg/kg, po qd for 4 weeks; format: functional; design: scale not given: the % may be the effect or the level left; procedure, shortened: as §3
Rattus norvegicus [11] = assay: Antiobesity activity in Wistar rat high fat diet-induced NAFLD model assessed as reduction of liver total cholesterol level at 150 mg/kg, po qd for 4 weeks; format: functional; design: scale not given: the % may be the effect or the level left
Procedure, shortened: (§6)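 Male Wistar rats on high-fat diet (50.55% fat), dosed orally at 150 mg/kg/day for 4 weeks, n = 10. Liver homogenized in 50 mM Tris-HCl pH 7.4 with 150 mM NaCl, 1 mM PMSF and 1 mM EDTA, then triglycerides and total cholesterol assayed. Liver sections stained with H&E to assess lipid droplets.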

Mus musculus [12] = assay: Antiobesity activity in C57BL/6J mouse high fat diet-induced NAFLD model assessed as reduction of serum ALT level at 150 mg/kg, po qd for 7 weeks; format: functional; design: scale not given: the % may be the effect or the level left; procedure, shortened: as §5
Rattus norvegicus [13] = assay: Antiobesity activity in Wistar rat high fat diet-induced NAFLD model assessed as reduction of serum AST level at 150 mg/kg, po qd for 4 weeks; format: functional; procedure, shortened: as §3
Rattus norvegicus [14] = assay: Antiobesity activity in Wistar rat high fat diet-induced NAFLD model assessed as reduction of liver triglycerides level at 150 mg/kg, po qd for 4 weeks; format: functional; design: scale not given: the % may be the effect or the level left; procedure, shortened: as §6
Mus musculus [15] = assay: Antiobesity activity in C57BL/6J mouse high fat diet-induced NAFLD model assessed as reduction of body weight at 150 mg/kg, po qd for 7 weeks; format: functional; design: scale not given: the % may be the effect or the level left; procedure, shortened: as §5
Rattus norvegicus [16] = assay: Antiobesity activity in Wistar rat high fat diet-induced NAFLD model assessed as reduction of leptin level at 150 mg/kg, po qd for 4 weeks; format: functional; procedure, shortened: as §3
HepG2 [17] = assay: Reduction of glucose consumption in insulin-resistant human HepG2 cells at 1 mM after 24 hrs by glucose oxidase method in presence of 0.1 uM of insulin; format: functional, cell-based; procedure, shortened: as §1
3T3-L1 [18] = assay: Down-regulation of […] expression in mouse 3T3L1 cells at 1 mM after 24 hrs by ELISA; format: functional; procedure, shortened: as §2
Rattus norvegicus [19] = assay: Antiobesity activity in Wistar rat high fat diet-induced NAFLD model assessed as reduction of body weight at 150 mg/kg, po qd for 4 weeks; format: functional; design: scale not given: the % may be the effect or the level left; procedure, shortened: as §3
Rattus norvegicus [20] = assay: Antiobesity activity in Wistar rat high fat diet-induced NAFLD model assessed as reduction of serum total cholesterol level at 150 mg/kg, po qd for 4 weeks; format: functional; procedure, shortened: as §3
HepG2 [21] = assay: Reduction of glucose consumption in insulin-resistant human HepG2 cells at 1 mM after 24 hrs by glucose oxidase method in presence of 22.2 mM of glucose; format: functional, cell-based; procedure, shortened: as §1
Rattus norvegicus [22] = assay: Antiobesity activity in Wistar rat high fat diet-induced NAFLD model assessed as reduction of serum insulin level at 150 mg/kg, po qd for 4 weeks; format: functional; design: scale not given: the % may be the effect or the level left; procedure, shortened: as §3
Rattus norvegicus [23] = assay: Antiobesity activity in Wistar rat high fat diet-induced NAFLD model assessed as reduction of fat mass at 150 mg/kg, po qd for 4 weeks; format: functional; design: scale not given: the % may be the effect or the level left; procedure, shortened: as §3
Mus musculus [24] = assay: Antiobesity activity in C57BL/6J mouse high fat diet-induced NAFLD model assessed as reduction of postprandial glucose level at 150 mg/kg, po qd for 6 weeks by oral glucose tolerance test; format: functional, organism-based; design: dose 150 mg/kg; procedure, shortened: as §4
Rattus norvegicus [25] = assay: Antiobesity activity in Wistar rat high fat diet-induced NAFLD model assessed as reduction of serum ALT level at 150 mg/kg, po qd for 4 weeks; format: functional; procedure, shortened: as §3
3T3-L1 [26] = assay: Up-regulation of adiponectin expression in mouse 3T3L1 cells at 1 mM after 24 hrs by ELISA; format: functional; procedure, shortened: as §2
Mus musculus [27] = assay: Antiobesity activity in C57BL/6J mouse high fat diet-induced NAFLD model assessed as reduction of serum HDL-cholesterol level at 150 mg/kg, po qd for 7 weeks; format: functional; design: scale not given: the % may be the effect or the level left; procedure, shortened: as §5
Mus musculus [28] = assay: Antiobesity activity in C57BL/6J mouse high fat diet-induced NAFLD model assessed as reduction of fat mass in epididymal and abdominal at 150 mg/kg, po qd for 7 weeks; format: functional, organism-based; design: dose 150 mg/kg; procedure, shortened: as §5
Mus musculus [29] = assay: Antiobesity activity in C57BL/6J mouse high fat diet-induced NAFLD model assessed as reduction of serum free fatty acid level at 150 mg/kg, po qd for 7 weeks; format: functional; design: scale not given: the % may be the effect or the level left; procedure, shortened: as §5
Rattus norvegicus [30] = assay: Antiobesity activity in Wistar rat high fat diet-induced NAFLD model assessed as reduction of liver weight at 150 mg/kg, po qd for 4 weeks; format: functional; design: scale not given: the % may be the effect or the level left; procedure, shortened: as §3
Mus musculus [31] = assay: Antiobesity activity in C57BL/6J mouse high fat diet-induced NAFLD model assessed as reduction of serum triglycerides level at 150 mg/kg, po qd for 7 weeks; format: functional; design: scale not given: the % may be the effect or the level left; procedure, shortened: as §5
Rattus norvegicus [32] = assay: Antiobesity activity in Wistar rat high fat diet-induced NAFLD model assessed as increase of adiponectin level at 150 mg/kg, po qd for 4 weeks; format: functional; procedure, shortened: as §3
Rattus norvegicus [33] = assay: Antiobesity activity in Wistar rat high fat diet-induced NAFLD model assessed as reduction of serum HDL-cholesterol level at 150 mg/kg, po qd for 4 weeks; format: functional; procedure, shortened: as §3
Rattus norvegicus [34] = assay: Antiobesity activity in Wistar rat high fat diet-induced NAFLD model assessed as reduction of serum LDL-cholesterol level at 150 mg/kg, po qd for 4 weeks; format: functional; procedure, shortened: as §3

COc1cc(OC2CCN(c3ncccc3C#N)CC2)cc(OC)c1C=C1C(=O)NC(=S)NC1=O
Activity (HepG2 [1]): inactive
Activity (HepG2 [2]): inactive

O=C1NC(=O)C(=Cc2ccc(OC3CCN(c4ncccc4C(F)(F)F)CC3)c(F)c2)C(=O)N1
Activity (HepG2 [1]): inactive
Activity (HepG2 [2]): inactive

O=C1NC(=O)C(=Cc2ccc(C(=O)NC3CCN(c4ccc([N+](=O)[O-])cn4)CC3)cc2)C(=O)N1
Activity (HepG2 [3]): Active
Activity (HepG2 [2]): Active

CS(=O)(=O)N(Cc1ccc(C=C2C(=O)NC(=O)NC2=O)cc1)C1CCN(c2ccc([N+](=O)[O-])cn2)CC1
Activity (HepG2 [1]): inactive
Activity (HepG2 [2]): inactive

O=C1NC(=O)C(=Cc2ccc(OC3CCN(C(=O)c4ccc(OC(F)F)cc4)CC3)cc2)C(=O)N1
Activity (HepG2 [1]): inactive
Activity (HepG2 [2]): inactive

O=C1NC(=O)C(=Cc2ccc(OC3CCN(C(=O)c4ccc(OC(F)F)cc4)CC3)c(F)c2)C(=O)N1
Activity (HepG2 [3]): Active
Activity (HepG2 [2]): Active

O=C1NC(=O)C(=Cc2ccc(OC3CCN(c4ncccc4C(F)(F)F)CC3)cc2)C(=O)N1
Activity (HepG2 [3]): Active
Activity (3T3-L1 [4]): inactive
Activity (3T3-L1 [5]): Active
Activity (HepG2 [2]): Active

CN(C)C(=N)NC(=N)N [METFORMIN]
Activity (Rattus norvegicus [6]): 1.6 mmol/L
Activity (Mus musculus [7]): Active
Activity (Mus musculus [8]): 10.3%
Activity (Mus musculus [9]): 44.4%
Activity (Rattus norvegicus [10]): 19.7%
Activity (Rattus norvegicus [11]): 50%
Activity (Mus musculus [12]): 66%
Activity (Rattus norvegicus [13]): 89 U/L
Activity (Rattus norvegicus [14]): 48.8%
Activity (Mus musculus [15]): 9.62%
Activity (Rattus norvegicus [16]): 13.6 ng/mL
Activity (HepG2 [17]): Active
Activity (3T3-L1 [18]): 360.8 pg/mL
Activity (Rattus norvegicus [19]): 5.2%
Activity (Rattus norvegicus [20]): 1.99 mmol/L
Activity (HepG2 [21]): Active
Activity (Rattus norvegicus [22]): 12.8%
Activity (Rattus norvegicus [23]): 18.1%
Activity (Mus musculus [24]): Active
Activity (Rattus norvegicus [25]): 39 U/L
Activity (3T3-L1 [26]): 125.8 pg/mL
Activity (Mus musculus [27]): 46.7%
Activity (Mus musculus [28]): Active
Activity (Mus musculus [29]): 3.7%
Activity (Rattus norvegicus [30]): 2.2%
Activity (Mus musculus [31]): 29.3%
Activity (Rattus norvegicus [32]): 198.3 µg/mL
Activity (Rattus norvegicus [33]): 0.28 mmol/L
Activity (Rattus norvegicus [34]): 0.15 mmol/L

O=C1NC(=O)C(=Cc2ccc(C(=O)NC3CCN(c4cc([N+](=O)[O-])ccn4)CC3)cc2)C(=O)N1
Activity (HepG2 [1]): inactive
Activity (HepG2 [2]): inactive

COC(=O)c1sccc1S(=O)(=O)N1CCC(Oc2ccc(C=C3C(=O)NC(=O)NC3=O)cc2F)CC1
Activity (HepG2 [1]): inactive
Activity (HepG2 [2]): inactive

O=C1NC(=O)C(=Cc2ccc(OC3CCN(C(=O)c4ccncc4)CC3)cc2)C(=O)N1
Activity (HepG2 [3]): Active
Activity (3T3-L1 [4]): inactive
Activity (3T3-L1 [5]): Active
Activity (HepG2 [2]): Active

O=C1NC(=O)C(=Cc2ccc(OC3CCN(C(=O)c4cccc(C(F)(F)F)c4)CC3)cc2)C(=O)N1
Activity (HepG2 [3]): Active
Activity (3T3-L1 [4]): inactive
Activity (3T3-L1 [5]): Active
Activity (HepG2 [2]): Active

O=C1NC(=O)C(=Cc2ccc(OC3CCN(c4ccc(C(F)(F)F)cn4)CC3)cc2)C(=O)N1
Activity (HepG2 [1]): inactive
Activity (HepG2 [2]): inactive

O=C1NC(=O)C(=Cc2ccc(OC3CCN(C(=O)c4cccc5c4OC(F)(F)O5)CC3)c(F)c2)C(=O)N1
Activity (HepG2 [1]): inactive
Activity (HepG2 [2]): inactive
